ChEMBL document CHEMBL3243962, “Antileukemic activity of derivatives of 1,2-dimethyl-3,4-bis(hydroxymethyl)-5-phenylpyrrole bis(N-methylcarbamate)” (J Med Chem, 1979)
Calls of active or inactive are those of the source.

Columns and labels:
[1] = system: Mus musculus; assay: Toxicity in mouse P388 cells allografted CD2F1 mouse assessed as body weight loss at 100 mg/kg, ip of total 9 doses starting 24 hrs post tumor inoculation measured on day 5 of inoculation relative to control; assay type: organism-based; set-up: dose 100 mg/kg, route intraperitoneal; settings: in vivo
Procedure, shortened: (§1)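 Male CD2F1 mice inoculated ip with 6×10^6 P388 leukemia cells. Compounds given ip as distilled water–Tween 80 suspension, nine daily doses starting 24 h after inoculation; six mice per dose group. Treated-minus-control body-weight change (T − C) and toxicity-day survivors recorded on day 5 (4 days after first dose).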

[2] = system: Mus musculus; assay: Toxicity in mouse P388 cells allografted CD2F1 mouse assessed as mouse survival at 6.25 mg/kg, ip of total 9 doses starting 24 hrs post tumor inoculation measured on day 5 of inoculation relative to control; assay type: organism-based; set-up: dose 6.25 mg/kg, route intraperitoneal; settings: in vivo
Procedure, shortened: (§2)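 Male CD2F1 mice bearing ip P388 leukemia (6×10^6 cells) were dosed ip with nine daily doses in distilled water–Tween 80 suspension, starting 24 h after inoculation. Survivors per group of 6 were counted on day 5, i.e. 4 days after the first dose. Body-weight change of treated minus control mice was also recorded.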

[3] = system: Mus musculus; assay: Toxicity in mouse P388 cells allografted CD2F1 mouse assessed as mouse survival at 50 mg/kg, ip of total 9 doses starting 24 hrs post tumor inoculation measured on day 5 of inoculation relative to control; assay type: organism-based; set-up: dose 50 mg/kg, route intraperitoneal; settings: in vivo; procedure, shortened: as §2
[4] = system: Mus musculus; assay: Toxicity in mouse P388 cells allografted CD2F1 mouse assessed as body weight loss at 50 mg/kg, ip of total 9 doses starting 24 hrs post tumor inoculation measured on day 5 of inoculation relative to control; assay type: organism-based; set-up: dose 50 mg/kg, route intraperitoneal; settings: in vivo; procedure, shortened: as §1
[5] = system: P388; assay: Antitumor activity against mouse P388 cells allografted in CD2F1 mouse assessed as increase in mouse survival at 6.25 mg/kg, ip of total 9 doses starting 24 hrs post tumor inoculation measured on day 5 of inoculation relative to control; assay type: functional; settings: route intraperitoneal
Procedure, shortened: (§3)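 Male CD2F1 mice inoculated ip with 6×10^6 P388 leukemia cells. Dosing was ip as a suspension in distilled water–Tween 80, nine daily doses starting 24 h after inoculation. Activity was read as median survival time of treated vs control mice (% T/C); % T/C ≥ 120 was considered significant. Groups were 6 mice.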

[6] = system: Mus musculus; assay: Toxicity in mouse P388 cells allografted CD2F1 mouse assessed as body weight loss at 25 mg/kg, ip of total 9 doses starting 24 hrs post tumor inoculation measured on day 5 of inoculation relative to control; assay type: organism-based; set-up: dose 25 mg/kg, route intraperitoneal; settings: in vivo; procedure, shortened: as §1
[7] = system: Mus musculus; assay: Toxicity in mouse P388 cells allografted CD2F1 mouse assessed as body weight loss at 12.5 mg/kg, ip of total 9 doses starting 24 hrs post tumor inoculation measured on day 5 of inoculation relative to control; assay type: organism-based; set-up: dose 12.5 mg/kg, route intraperitoneal; settings: in vivo; procedure, shortened: as §1
[8] = system: P388; assay: Antitumor activity against mouse P388 cells allografted in CD2F1 mouse assessed as increase in mouse survival at 100 mg/kg, ip of total 9 doses starting 24 hrs post tumor inoculation measured on day 5 of inoculation relative to control; assay type: functional; settings: route intraperitoneal; procedure, shortened: as §3
[9] = system: Mus musculus; assay: Toxicity in mouse P388 cells allografted CD2F1 mouse assessed as body weight loss at 6.25 mg/kg, ip of total 9 doses starting 24 hrs post tumor inoculation measured on day 5 of inoculation relative to control; assay type: organism-based; set-up: dose 6.25 mg/kg, route intraperitoneal; settings: in vivo; procedure, shortened: as §1
[10] = system: P388; assay: Antitumor activity against mouse P388 cells allografted in CD2F1 mouse assessed as increase in mouse survival at 50 mg/kg, ip of total 9 doses starting 24 hrs post tumor inoculation measured on day 5 of inoculation relative to control; assay type: functional; settings: route intraperitoneal; procedure, shortened: as §3
[11] = system: P388; assay: Antitumor activity against mouse P388 cells allografted in CD2F1 mouse assessed as increase in mouse survival at 25 mg/kg, ip of total 9 doses starting 24 hrs post tumor inoculation measured on day 5 of inoculation relative to control; assay type: functional; settings: route intraperitoneal; procedure, shortened: as §3
[12] = system: Mus musculus; assay: Toxicity in mouse P388 cells allografted CD2F1 mouse assessed as mouse survival at 12.5 mg/kg, ip of total 9 doses starting 24 hrs post tumor inoculation measured on day 5 of inoculation relative to control; assay type: organism-based; set-up: dose 12.5 mg/kg, route intraperitoneal; settings: in vivo; procedure, shortened: as §2
[13] = system: P388; assay: Antitumor activity against mouse P388 cells allografted in CD2F1 mouse assessed as increase in mouse survival at 12.5 mg/kg, ip of total 9 doses starting 24 hrs post tumor inoculation measured on day 5 of inoculation relative to control; assay type: functional; settings: route intraperitoneal; procedure, shortened: as §3
[14] = system: Mus musculus; assay: Toxicity in mouse P388 cells allografted CD2F1 mouse assessed as mouse survival at 25 mg/kg, ip of total 9 doses starting 24 hrs post tumor inoculation measured on day 5 of inoculation relative to control; assay type: organism-based; set-up: dose 25 mg/kg, route intraperitoneal; settings: in vivo; procedure, shortened: as §2
[15] = system: Mus musculus; assay: Toxicity in mouse P388 cells allografted CD2F1 mouse assessed as mouse survival at 100 mg/kg, ip of total 9 doses starting 24 hrs post tumor inoculation measured on day 5 of inoculation relative to control; assay type: organism-based; set-up: dose 100 mg/kg, route intraperitoneal; settings: in vivo; procedure, shortened: as §2
[16] = system: Staphylococcus aureus; assay: Antimicrobial activity against Staphylococcus aureus ATCC 25923 at 1 mg after 24 hrs by disk sensitivity assay; assay type: functional, organism-based
Procedure, shortened: (§4)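 Bacteria grown 24 h in trypticase soy broth; 1 mL used to seed a lawn on trypticase soy agar. Sterile 6 mm paper disks carrying 1 mg test compound placed on agar, incubated 24 h at 37 °C, then zone of inhibition around each disk measured.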

[17] = system: Staphylococcus epidermidis; assay: Antimicrobial activity against Staphylococcus epidermidis ATCC 12228 at 1 mg after 24 hrs by disk sensitivity assay; assay type: functional, organism-based; procedure, shortened: as §4
[18] = system: Salmonella typhimurium; assay: Antimicrobial activity against Salmonella typhimurium ATCC 14028 at 1 mg after 24 hrs by disk sensitivity assay; assay type: functional, organism-based; settings: Salmonella enterica subsp. enterica serovar Typhimurium; procedure, shortened: as §4
[19] = system: Klebsiella pneumoniae; assay: Antimicrobial activity against Klebsiella pneumoniae ATCC 23357 at 1 mg after 24 hrs by disk sensitivity assay; assay type: functional, organism-based; procedure, shortened: as §4
[20] = system: Escherichia coli; assay: Antimicrobial activity against Escherichia coli ATCC 25922 at 1 mg after 24 hrs by disk sensitivity assay; assay type: functional, organism-based; procedure, shortened: as §4
[21] = system: Serratia marcescens; assay: Antimicrobial activity against Serratia marcescens ATCC 8100 at 1 mg after 24 hrs by disk sensitivity assay; assay type: functional, organism-based; procedure, shortened: as §4
[22] = system: Proteus vulgaris; assay: Antimicrobial activity against Proteus vulgaris ATCC 6380 at 1 mg after 24 hrs by disk sensitivity assay; assay type: functional, organism-based; procedure, shortened: as §4
[23] = system: Enterobacter cloacae; assay: Antimicrobial activity against Enterobacter cloacae ATCC 23355 at 1 mg after 24 hrs by disk sensitivity assay; assay type: functional, organism-based; procedure, shortened: as §4
[24] = system: Mus musculus; assay: Toxicity in mouse P388 cells allografted CD2F1 mouse assessed as body weight loss at 20 mg/kg, ip of total 9 doses starting 24 hrs post tumor inoculation measured on day 5 of inoculation relative to control; assay type: organism-based; set-up: dose 20 mg/kg, route intraperitoneal; settings: in vivo; procedure, shortened: as §1
[25] = system: Mus musculus; assay: Toxicity in mouse P388 cells allografted CD2F1 mouse assessed as body weight loss at 10 mg/kg, ip of total 9 doses starting 24 hrs post tumor inoculation measured on day 5 of inoculation relative to control; assay type: organism-based; set-up: dose 10 mg/kg, route intraperitoneal; settings: in vivo; procedure, shortened: as §1
[26] = system: P388; assay: Antitumor activity against mouse P388 cells allografted in CD2F1 mouse assessed as increase in mouse survival at 5 mg/kg, ip of total 9 doses starting 24 hrs post tumor inoculation measured on day 5 of inoculation relative to control; assay type: functional; settings: route intraperitoneal; procedure, shortened: as §3
[27] = system: P388; assay: Antitumor activity against mouse P388 cells allografted in CD2F1 mouse assessed as increase in mouse survival at 40 mg/kg, ip of total 9 doses starting 24 hrs post tumor inoculation measured on day 5 of inoculation relative to control; assay type: functional; settings: route intraperitoneal; procedure, shortened: as §3
[28] = system: P388; assay: Antitumor activity against mouse P388 cells allografted in CD2F1 mouse assessed as increase in mouse survival at 20 mg/kg, ip of total 9 doses starting 24 hrs post tumor inoculation measured on day 5 of inoculation relative to control; assay type: functional; settings: route intraperitoneal; procedure, shortened: as §3
[29] = system: P388; assay: Antitumor activity against mouse P388 cells allografted in CD2F1 mouse assessed as increase in mouse survival at 10 mg/kg, ip of total 9 doses starting 24 hrs post tumor inoculation measured on day 5 of inoculation relative to control; assay type: functional; settings: route intraperitoneal; procedure, shortened: as §3
[30] = system: Mus musculus; assay: Toxicity in mouse P388 cells allografted CD2F1 mouse assessed as mouse survival at 5 mg/kg, ip of total 9 doses starting 24 hrs post tumor inoculation measured on day 5 of inoculation relative to control; assay type: organism-based; set-up: dose 5 mg/kg, route intraperitoneal; settings: in vivo; procedure, shortened: as §2
[31] = system: Mus musculus; assay: Toxicity in mouse P388 cells allografted CD2F1 mouse assessed as mouse survival at 20 mg/kg, ip of total 9 doses starting 24 hrs post tumor inoculation measured on day 5 of inoculation relative to control; assay type: organism-based; set-up: dose 20 mg/kg, route intraperitoneal; settings: in vivo; procedure, shortened: as §2
[32] = system: Mus musculus; assay: Toxicity in mouse P388 cells allografted CD2F1 mouse assessed as body weight loss at 40 mg/kg, ip of total 9 doses starting 24 hrs post tumor inoculation measured on day 5 of inoculation relative to control; assay type: organism-based; set-up: dose 40 mg/kg, route intraperitoneal; settings: in vivo; procedure, shortened: as §1
[33] = system: Mus musculus; assay: Toxicity in mouse P388 cells allografted CD2F1 mouse assessed as mouse survival at 10 mg/kg, ip of total 9 doses starting 24 hrs post tumor inoculation measured on day 5 of inoculation relative to control; assay type: organism-based; set-up: dose 10 mg/kg, route intraperitoneal; settings: in vivo; procedure, shortened: as §2
[34] = system: Mus musculus; assay: Toxicity in mouse P388 cells allografted CD2F1 mouse assessed as body weight loss at 5 mg/kg, ip of total 9 doses starting 24 hrs post tumor inoculation measured on day 5 of inoculation relative to control; assay type: organism-based; set-up: dose 5 mg/kg, route intraperitoneal; settings: in vivo; procedure, shortened: as §1

Row | Compound | Activity [1] | Activity [2] | Activity [3] | Activity [4] | T/C [5] | Activity [6] | Activity [7] | Activity [9] | T/C [10] | T/C [11] | Activity [12] | T/C [13] | Activity [14] | Activity [16] | Activity [17] | Activity [18] | Activity [19] | Activity [20] | Activity [21] | Activity [22] | also measured
1 | CNC(=O)OCc1c(COC(=O)NC)c(-c2ccc(N)cc2)n(C)c1C | 3.5 g | Non-toxic | Non-toxic | 2.5 g | 92% | 0.4 g | 0.1 g | 0.7 g | 119% | 100% | Non-toxic | 98% | – | – | – | – | – | – | – | – | T/C [8]: 135%
2 | CNC(=O)OCc1c(COC(=O)NC)c(-c2ccc(F)cc2)n(C)c1C | 1.8 g | Non-toxic | Non-toxic | 5.1 g | 134% | 3.9 g | 4.3 g | 2.4 g | 132% | 150% | Non-toxic | 130% | Non-toxic | Active | Active | – | – | – | – | – | Activity [15]: Toxic
3 | CNC(=O)OCc1c(COC(=O)NC)c(-c2ccc(C(C)(C)C)cc2)n(C)c1C | 4.4 g | Non-toxic | – | 5.1 g | 152% | 4 g | 3.8 g | 2 g | 97% | 158% | Non-toxic | 155% | Non-toxic | inactive | inactive | inactive | inactive | inactive | inactive | inactive | Activity [23]: inactive
4 | CNC(=O)OCc1c(COC(=O)NC)c(-c2ccc(Br)cc2)n(C)c1C | – | – | – | – | – | – | – | – | – | – | – | – | – | – | – | – | – | – | – | – | Activity [24]: 2.8 g; Activity [25]: 2.8 g; T/C [26]: 144%; T/C [27]: <75%; T/C [28]: 155%; T/C [29]: 146%; Activity [30]: Non-toxic; Activity [31]: Non-toxic; Activity [32]: 5 g; Activity [33]: Non-toxic; Activity [34]: 1.8 g
5 | CNC(=O)OCc1c(COC(=O)NC)c(-c2ccc([N+](=O)[O-])cc2)n(C)c1C | 4.4 g | Non-toxic | – | 6.6 g | 153% | 5.5 g | 4.1 g | 2.9 g | < 90% | <90% | Non-toxic | 169% | Non-toxic | inactive | inactive | inactive | inactive | inactive | inactive | inactive | Activity [23]: inactive
